Source: ChEMBL document CHEMBL1667831, “Synthesis and biological evaluation of 2-aminoimidazole/carbamate hybrid anti-biofilm and anti-microbial agents” (Bioorg Med Chem Lett, 2011)

Tests used:
[1] = Cytotoxicity against sheep RBC assessed hemolysis; format: cell-based, Ovis aries, Erythrocyte; conditions: sheep red blood cells, read-out: HD50 (the source's name)
Summary of the method: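 Red blood cell hemolysis assay using defibrinated sheep blood. HD50 is the concentration at which 50% hemolysis is observed.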

[2] = tested on: Pseudomonas aeruginosa; experiment: Antibacterial activity against Pseudomonas aeruginosa PA14; format: functional
[3] = tested on: Staphylococcus aureus; experiment: Antibacterial activity against methicillin-resistant Staphylococcus aureus; format: functional
Summary of the method: (§1)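 MIC, the minimum inhibitory concentration, measured against planktonic bacteria.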

[4] = tested on: Pseudomonas aeruginosa; experiment: Antibiofilm activity against Pseudomonas aeruginosa PA14; format: functional, organism-based
Summary of the method: (§2)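 Crystal violet reporter assay of biofilm formation, run as a dose-response. IC50 is the concentration inhibiting 50% of biofilm formation. Highest concentration tested 200 µM.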

[5] = tested on: Staphylococcus aureus; experiment: Antibacterial activity against Staphylococcus aureus ATCC 29213; format: functional; summary of the method: as §1
[6] = tested on: Acinetobacter baumannii; experiment: Antibacterial activity against multi-drug resistant Acinetobacter baumannii ATCC BAA-1605; format: functional; summary of the method: as §1
[7] = tested on: Acinetobacter baumannii; experiment: Antibacterial activity against Acinetobacter baumannii ATCC 19606; format: functional; conditions: ATCC 19606 = CIP 70.34 = JCM 6841; summary of the method: as §1
[8] = tested on: Acinetobacter baumannii; experiment: Antibiofilm activity against Acinetobacter baumannii ATCC 19606; format: functional, organism-based; conditions: ATCC 19606 = CIP 70.34 = JCM 6841; summary of the method: as §2
[9] = tested on: Staphylococcus aureus; experiment: Antibiofilm activity against Staphylococcus aureus ATCC 29213 assessed as biofilm dispersal; format: functional, organism-based
Summary of the method: (§3)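 Dispersal of pre-formed biofilms, tested in dose-response. The value reported is EC50.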

[10] = tested on: Staphylococcus aureus; experiment: Antibiofilm activity against methicillin-resistant Staphylococcus aureus assessed as biofilm dispersal; format: functional, organism-based; summary of the method: as §3
[11] = tested on: Acinetobacter baumannii; experiment: Antibiofilm activity against Acinetobacter baumannii ATCC 19606 assessed as biofilm dispersal; format: functional, organism-based; conditions: ATCC 19606 = CIP 70.34 = JCM 6841
Summary of the method: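 Dispersal of pre-formed A. baumannii biofilms, run as a dose-response. EC50 values are reported for dispersal.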

[12] = tested on: Staphylococcus aureus; experiment: Antibiofilm activity against methicillin-resistant Staphylococcus aureus; format: functional, organism-based
Summary of the method: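 Biofilm inhibition dose-response study. Biofilm formation is quantified with a crystal violet reporter assay. IC50 is the concentration that inhibits 50% of biofilm formation.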

| SMILES | HC50 [1] | MIC [2] | MIC [3] | IC50 [4] | MIC [5] | MIC [6] | MIC [7] | IC50 [8] | EC50 [9] | EC50 [10] | EC50 [11] | IC50 [12] |
| --- | --- | --- | --- | --- | --- | --- | --- | --- | --- | --- | --- | --- |
| CC(C)[C@@H]1CC[C@@H](C)C[C@H]1OC(=O)NCCCCCc1c[nH]c(N)n1.Cl | 464 µM | 32 µg/mL | 32 µg/mL | 18 µM | 32 µg/mL | 32 µg/mL | 32 µg/mL | 19.2 µM | – | – | – | – |
| CC(C)[C@@H]1CC[C@@H](C)C[C@H]1OC(=O)NCCCCCCCc1c[nH]c(N)n1.Cl | 474 µM | 64 µg/mL | 8 µg/mL | – | 8 µg/mL | 8 µg/mL | 8 µg/mL | 16.7 µM | 38.8 µM | 53.5 µM | 68.3 µM | – |
| CC(C)[C@@H]1CC[C@@H](C)C[C@H]1OC(=O)N(CCCCCCc1cn(CCCCCCc2c[nH]c(N)n2)nn1)CCc1ccccn1.Cl | 46 µM | > 128 µg/mL | 4 µg/mL | > 200 µM | 4 µg/mL | > 128 µg/mL | 32 µg/mL | 18.4 µM | – | – | – | – |
| CC(C)[C@@H]1CC[C@@H](C)C[C@H]1OC(=O)N(CCCCCCc1cn(CCCCCCCc2c[nH]c(N)n2)nn1)CCc1ccccn1.Cl | 42.7 µM | > 128 µg/mL | 4 µg/mL | > 200 µM | 4 µg/mL | > 128 µg/mL | > 128 µg/mL | 16.7 µM | 32.5 µM | 38.1 µM | 20.6 µM | – |
| CC(C)[C@@H]1CC[C@@H](C)C[C@H]1OC(=O)NCCn1cc(CCCCCc2c[nH]c(N)n2)nn1.Cl | 474 µM | > 128 µg/mL | 64 µg/mL | 58.7 µM | 16 µg/mL | 128 µg/mL | 64 µg/mL | 94.9 µM | – | – | – | 29.9 µM |
| CC(C)[C@@H]1CC[C@@H](C)C[C@H]1OC(=O)N(CCCCCCc1cn(CCCCCc2c[nH]c(N)n2)nn1)CCc1ccccn1.Cl | 93.8 µM | > 128 µg/mL | 8 µg/mL | > 200 µM | 4 µg/mL | 16 µg/mL | 16 µg/mL | 19.2 µM | > 200 µM | > 200 µM | 37.5 µM | – |
| CC(C)[C@@H]1CC[C@@H](C)C[C@H]1OC(=O)NCCCCCCc1c[nH]c(N)n1.Cl | 229 µM | 64 µg/mL | 8 µg/mL | 18 µM | 8 µg/mL | 16 µg/mL | 16 µg/mL | – | – | – | – | – |
| CC(=O)NCCCCCCc1cn(CCCCCc2c[nH]c(N)n2)nn1.Cl | > 800 µM | > 128 µg/mL | > 128 µg/mL | > 200 µM | > 128 µg/mL | > 128 µg/mL | > 128 µg/mL | > 200 µM | – | – | – | > 200 µM |
| CC(C)[C@@H]1CC[C@@H](C)C[C@H]1OC(=O)NCCCn1cc(CCCCCc2c[nH]c(N)n2)nn1.Cl | 318 µM | 64 µg/mL | 16 µg/mL | 40.3 µM | 16 µg/mL | 64 µg/mL | 64 µg/mL | – | – | – | – | 20.5 µM |
